Tests used:
Aldehyde oxidase [1] = biological target: T1, Aldehyde oxidase (Homo sapiens, UniProt Q06278); assay: Drug metabolism in human hepatocytes assessed as aldehyde oxidase mediated M1 formation at 1 uM by LC/MS/MS analysis; assay type: ADME, cell-based, Hepatocyte
T1 sequence (Q06278 whole entry): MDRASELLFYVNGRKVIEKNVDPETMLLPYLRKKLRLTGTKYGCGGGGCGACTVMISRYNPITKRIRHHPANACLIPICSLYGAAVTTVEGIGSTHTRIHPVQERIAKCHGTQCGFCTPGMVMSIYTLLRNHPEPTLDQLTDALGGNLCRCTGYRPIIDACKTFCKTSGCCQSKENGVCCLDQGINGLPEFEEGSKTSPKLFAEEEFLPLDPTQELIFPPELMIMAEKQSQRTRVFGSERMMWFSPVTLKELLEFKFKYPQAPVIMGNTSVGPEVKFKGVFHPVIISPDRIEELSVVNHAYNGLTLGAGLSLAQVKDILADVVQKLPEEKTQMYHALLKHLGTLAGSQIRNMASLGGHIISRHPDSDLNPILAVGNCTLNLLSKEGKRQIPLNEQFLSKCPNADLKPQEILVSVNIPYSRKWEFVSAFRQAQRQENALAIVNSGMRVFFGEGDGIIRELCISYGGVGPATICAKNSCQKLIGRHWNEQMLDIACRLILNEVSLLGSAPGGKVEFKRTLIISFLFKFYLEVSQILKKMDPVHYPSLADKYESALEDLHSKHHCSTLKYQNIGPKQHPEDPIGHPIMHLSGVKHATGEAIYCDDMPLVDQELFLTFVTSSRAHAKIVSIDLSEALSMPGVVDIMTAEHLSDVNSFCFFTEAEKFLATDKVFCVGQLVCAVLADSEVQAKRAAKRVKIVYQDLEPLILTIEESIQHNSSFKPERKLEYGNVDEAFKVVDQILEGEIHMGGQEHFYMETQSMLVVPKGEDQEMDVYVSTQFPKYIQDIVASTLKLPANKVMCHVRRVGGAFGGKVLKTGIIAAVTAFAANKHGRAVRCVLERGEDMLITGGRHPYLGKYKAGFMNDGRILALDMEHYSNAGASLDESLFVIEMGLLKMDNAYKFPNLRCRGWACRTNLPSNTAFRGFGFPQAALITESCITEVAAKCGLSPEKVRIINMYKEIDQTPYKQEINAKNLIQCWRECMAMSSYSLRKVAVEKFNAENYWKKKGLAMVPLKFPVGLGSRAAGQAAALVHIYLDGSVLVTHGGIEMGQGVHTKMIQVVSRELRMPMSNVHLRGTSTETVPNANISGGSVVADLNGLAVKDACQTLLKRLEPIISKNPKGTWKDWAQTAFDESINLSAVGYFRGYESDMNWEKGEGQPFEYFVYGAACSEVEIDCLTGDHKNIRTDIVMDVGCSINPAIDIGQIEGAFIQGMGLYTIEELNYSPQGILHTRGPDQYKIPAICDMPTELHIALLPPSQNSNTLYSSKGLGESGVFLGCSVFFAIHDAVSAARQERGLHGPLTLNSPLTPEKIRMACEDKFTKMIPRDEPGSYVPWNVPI

[2] = biological target: PI3-kinase p110-delta/p85-alpha (Homo sapiens, UniProt O00329); assay: Inhibition human full length PI3Kdelta catalytic subunit/p85alpha assessed as formation of PIP3 after 30 mins by europium labeled GRP-based TR-FRET assay; assay type: protein-complex assay
Chain of PI3-kinase p110-delta/p85-alpha (P27986 whole entry): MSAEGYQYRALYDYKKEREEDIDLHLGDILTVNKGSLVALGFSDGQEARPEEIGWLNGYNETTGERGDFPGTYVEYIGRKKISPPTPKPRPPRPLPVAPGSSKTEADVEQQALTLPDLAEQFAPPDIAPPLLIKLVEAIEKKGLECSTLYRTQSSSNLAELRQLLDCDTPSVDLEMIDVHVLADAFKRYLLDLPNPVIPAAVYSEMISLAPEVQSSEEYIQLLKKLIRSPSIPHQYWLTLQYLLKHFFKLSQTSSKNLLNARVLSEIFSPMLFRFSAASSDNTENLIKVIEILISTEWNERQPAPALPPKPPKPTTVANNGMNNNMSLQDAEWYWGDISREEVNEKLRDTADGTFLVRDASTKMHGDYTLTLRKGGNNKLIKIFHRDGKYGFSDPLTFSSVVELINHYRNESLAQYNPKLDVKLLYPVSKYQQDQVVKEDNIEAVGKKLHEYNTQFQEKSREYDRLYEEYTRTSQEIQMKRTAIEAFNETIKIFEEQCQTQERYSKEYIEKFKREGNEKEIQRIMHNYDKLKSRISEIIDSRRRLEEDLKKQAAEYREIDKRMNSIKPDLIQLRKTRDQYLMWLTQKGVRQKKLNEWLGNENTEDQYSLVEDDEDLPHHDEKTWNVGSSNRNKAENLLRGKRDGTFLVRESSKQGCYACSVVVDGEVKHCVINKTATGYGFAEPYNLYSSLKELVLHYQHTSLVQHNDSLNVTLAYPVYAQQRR
Chain of PI3-kinase p110-delta/p85-alpha (O00329 whole entry): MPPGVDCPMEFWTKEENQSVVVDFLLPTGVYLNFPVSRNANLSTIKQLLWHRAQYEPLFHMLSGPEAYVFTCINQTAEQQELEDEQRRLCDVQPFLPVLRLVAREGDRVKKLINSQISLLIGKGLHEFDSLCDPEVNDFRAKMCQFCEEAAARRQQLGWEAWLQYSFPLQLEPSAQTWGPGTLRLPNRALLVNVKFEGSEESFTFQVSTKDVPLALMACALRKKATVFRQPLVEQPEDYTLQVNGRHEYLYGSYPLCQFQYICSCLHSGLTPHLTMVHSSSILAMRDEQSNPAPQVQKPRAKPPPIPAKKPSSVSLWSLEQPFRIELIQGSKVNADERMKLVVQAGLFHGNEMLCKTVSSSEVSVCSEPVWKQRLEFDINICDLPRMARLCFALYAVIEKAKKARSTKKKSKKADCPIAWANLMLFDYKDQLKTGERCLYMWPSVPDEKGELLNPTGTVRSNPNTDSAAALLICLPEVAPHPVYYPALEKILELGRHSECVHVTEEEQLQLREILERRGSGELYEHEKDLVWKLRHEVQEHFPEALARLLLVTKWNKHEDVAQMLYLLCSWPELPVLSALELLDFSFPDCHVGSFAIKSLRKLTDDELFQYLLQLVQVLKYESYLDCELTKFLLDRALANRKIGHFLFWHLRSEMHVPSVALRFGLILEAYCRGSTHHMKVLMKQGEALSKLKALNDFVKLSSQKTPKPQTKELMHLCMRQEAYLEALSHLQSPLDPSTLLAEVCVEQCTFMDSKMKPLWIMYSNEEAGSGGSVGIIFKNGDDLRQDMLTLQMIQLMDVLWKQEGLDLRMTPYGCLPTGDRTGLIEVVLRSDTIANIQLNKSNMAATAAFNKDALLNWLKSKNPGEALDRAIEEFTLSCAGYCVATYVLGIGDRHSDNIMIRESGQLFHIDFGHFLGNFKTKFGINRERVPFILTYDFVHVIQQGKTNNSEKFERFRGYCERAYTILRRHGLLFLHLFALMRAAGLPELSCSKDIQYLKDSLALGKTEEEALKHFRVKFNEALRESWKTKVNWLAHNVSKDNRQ

Homo sapiens [3] = species: Homo sapiens; assay: Selectivity ratio of IC50 for human full length PI3Kalpha catalytic subunit/p85alpha to IC50 for human full length PI3Kdelta catalytic subunit/p85alpha
In short: (§1)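 Ratio calculated from the isoform-specific PI3K IC50 values, with enzyme assays run in quadruplicate.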

Homo sapiens [4] = species: Homo sapiens; assay: Selectivity ratio of IC50 for human full length PI3Kgamma to IC50 for human full length PI3Kdelta catalytic subunit/p85alpha; in short: as §1
[5] = Clearance in human hepatocytes at 1 uM by LC/MS/MS analysis; assay type: ADME, cell-based, Hepatocyte
In short: (§2)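 Human hepatocytes, incubated with and without the aldehyde oxidase inhibitor raloxifene; predicted clearance calculated from turnover.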

Homo sapiens [6] = species: Homo sapiens; assay: Selectivity ratio of IC50 for human recombinant PI3Kbeta to IC50 for human full length PI3Kdelta catalytic subunit/p85alpha; in short: as §1
Hepatocyte = assay: Clearance in human hepatocytes at 1 uM by LC/MS/MS in presence of aldehyde oxidase inhibitor raloxifene; assay type: ADME, cell-based; in short: as §2
Aldehyde oxidase [7] = biological target: T1, Aldehyde oxidase; assay: Drug metabolism in human hepatocytes assessed as aldehyde oxidase mediated (S)-4-Amino-6-((1-(5-chloro-4-oxo-3-phenyl 3,4-dihydroquinazolin-2-yl)ethyl)amino)-2-hydroxypyrimidine-5-carbonitrile formation at 1 uM by LC/MS/MS analysis; assay type: ADME, cell-based, Hepatocyte
[8] = Volume of distribution at steady state in Sprague-Dawley rat at 0.44 mg/kg, iv by LC/MS/MS analysis; assay type: ADME, organism-based; settings: in vivo, read-out: Vdss
In short: (§3)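 Single intravenous dose of 0.44 mg/kg to Sprague-Dawley rats, formulated at 0.09 mg/mL in 5% ethanol, 75% PEG 400 and 20% citrate buffer (pH 3.0). Three animals per dosing route. Volume of distribution taken at steady state.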

Liver microsome [9] = assay: Clearance in rat liver microsomes at 1 uM by LC/MS/MS analysis in presence of NADPH generating system; assay type: ADME
Liver microsome [10] = assay: Clearance in human liver microsomes at 1 uM by LC/MS/MS analysis in presence of NADPH generating system; assay type: ADME
[11] = Half life in Sprague-Dawley rat at 0.44 mg/kg, iv by LC/MS/MS analysis; assay type: ADME, organism-based; settings: in vivo; in short: as §3
[12] = Clearance in Sprague-Dawley rat at 0.44 mg/kg, iv by LC/MS/MS analysis; assay type: ADME, organism-based; settings: in vivo; in short: as §3
Aldehyde oxidase [13] = biological target: T1, Aldehyde oxidase; assay: Drug level in human hepatocytes assessed as aldehyde oxidase-mediated compound formation treated with (S)-4-Amino-6-((1-(5-chloro-4-oxo-3-phenyl-3,4-dihydroquinazolin-2-yl)ethyl)amino)pyrimidine-5-carbonitrile at 1 uM by LC/MS/MS analysis; assay type: ADME, cell-based, Hepatocyte

C[C@H](Nc1ncnc(N)c1C#Cc1ccc(F)cn1)c1nc2cccc(Cl)c2c(=O)n1-c1ccccc1
Drug metabolism (Aldehyde oxidase [1]): metabolite_detected | IC50 [2]: 1200 pM | Ratio IC50 (Homo sapiens [3]): 2600 | Ratio IC50 (Homo sapiens [4]): 470 | CLhep predicted at 1 µM [5]: 8.5 mL/min/kg | Ratio IC50 (Homo sapiens [6]): 330 | CLH (Hepatocyte): 2.17 mL/min/kg

C[C@H](Nc1ncnc(N)c1C#N)c1nc2cccc(Cl)c2c(=O)n1-c1ccccc1
Drug metabolism (Aldehyde oxidase [7]): metabolite_detected | Vd [8]: 2.6 L/kg | CLH (Liver microsome [9]): 3.3 mL/min/kg | CLH (Liver microsome [10]): 1.7 mL/min/kg | IC50 [2]: 400 pM | Ratio IC50 (Homo sapiens [3]): 4600 | Ratio IC50 (Homo sapiens [3]; tested as the 2H-labelled form): 1200 | Ratio IC50 (Homo sapiens [4]): 680 | Ratio IC50 (Homo sapiens [4]; tested as the 2H-labelled form): 420 | CLhep predicted at 1 µM [5]: 14.7 mL/min/kg | Ratio IC50 (Homo sapiens [6]): 200 | Ratio IC50 (Homo sapiens [6]; tested as the 2H-labelled form): 70 | half-life [11]: 2.6 h | CLH (Hepatocyte): 1.5 mL/min/kg | clearance [12]: 18.3 mL/min/kg

C[C@H](Nc1nc(O)nc(N)c1C#N)c1nc2cccc(Cl)c2c(=O)n1-c1ccccc1
Drug metabolism (Aldehyde oxidase [13]): metabolite_detected

Source: ChEMBL document CHEMBL3804828, “2,4,6-Triaminopyrimidine as a Novel Hinge Binder in a Series of PI3Kδ Selective Inhibitors” (J Med Chem, 2016)
